# Measured values from ChEMBL document CHEMBL1143040, “Aporphine metho salts as neuronal nicotinic acetylcholine receptor blockers” (Bioorg Med Chem, 2007).
# Columns and labels:
# Type in all cases: cell-based
# [1] = biological target: Neuronal acetylcholine receptor; alpha4/beta2 (Homo sapiens, UniProt P17787+P43681); experiment: Displacement of [3H]cytisine from human alpha-4-beta-2 nAChR expressed in SH-EP1 cells
# How it was run: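 Radioligand displacement used membrane homogenates from a clonal cell line stably expressing human α4β2 nAChR. [3H]cytisine was at 1 nM in saline of 120 mM NaCl, 5 mM KCl, 1 mM MgCl2, 2.5 mM CaCl2, 50 mM Tris, pH 7.0. Nonspecific binding was defined with 10 μM nicotine. Ki was obtained from regression fits by Cheng-Prusoff. Mean ± SEM of four experiments in triplicate.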
# [2] = biological target: T1, Neuronal acetylcholine receptor subunit alpha-7 (Homo sapiens, UniProt P36544); experiment: Displacement of [125I]alpha-bungarotoxin from human alpha-7 nAChR expressed in SH-SY5Y cells
# T1 sequence (P36544 whole entry): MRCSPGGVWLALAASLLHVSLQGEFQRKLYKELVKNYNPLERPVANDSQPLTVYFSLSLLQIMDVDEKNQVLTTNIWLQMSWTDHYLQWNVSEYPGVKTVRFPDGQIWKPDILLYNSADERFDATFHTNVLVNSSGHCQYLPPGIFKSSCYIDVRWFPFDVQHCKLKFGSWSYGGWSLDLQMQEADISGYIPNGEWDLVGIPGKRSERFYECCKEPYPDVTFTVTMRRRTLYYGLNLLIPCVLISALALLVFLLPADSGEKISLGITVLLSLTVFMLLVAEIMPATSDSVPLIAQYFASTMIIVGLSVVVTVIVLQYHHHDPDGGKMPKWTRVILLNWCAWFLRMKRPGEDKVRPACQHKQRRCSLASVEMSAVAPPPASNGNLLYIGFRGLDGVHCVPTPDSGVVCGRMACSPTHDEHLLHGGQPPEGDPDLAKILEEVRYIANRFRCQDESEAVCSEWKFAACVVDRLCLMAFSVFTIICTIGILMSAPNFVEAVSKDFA
# How it was run: (§1)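 Membrane homogenates from a clonal cell line stably expressing human α7 nAChR. Radioligand was [125I]α-bungarotoxin at 0.2 nM in 140 mM NaCl, 1 mM EDTA, 50 mM Tris-HCl, pH 7.4. Nonspecific binding was defined with 10 μM nicotine. Ki came from non-linear regression fits by Cheng-Prusoff. Mean ± SEM of four experiments, triplicate samples, from at least two membrane preparations.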
# [3] = biological target: T1, Neuronal acetylcholine receptor subunit alpha-7; experiment: Inhibition of 0.2 nM [125I]alpha-bungarotoxin binding to human alpha-7 nAChR expressed in SH-SY5Y cells; how it was run: as §1
# Chain of Neuronal acetylcholine receptor; alpha4/beta2 (P17787 whole entry): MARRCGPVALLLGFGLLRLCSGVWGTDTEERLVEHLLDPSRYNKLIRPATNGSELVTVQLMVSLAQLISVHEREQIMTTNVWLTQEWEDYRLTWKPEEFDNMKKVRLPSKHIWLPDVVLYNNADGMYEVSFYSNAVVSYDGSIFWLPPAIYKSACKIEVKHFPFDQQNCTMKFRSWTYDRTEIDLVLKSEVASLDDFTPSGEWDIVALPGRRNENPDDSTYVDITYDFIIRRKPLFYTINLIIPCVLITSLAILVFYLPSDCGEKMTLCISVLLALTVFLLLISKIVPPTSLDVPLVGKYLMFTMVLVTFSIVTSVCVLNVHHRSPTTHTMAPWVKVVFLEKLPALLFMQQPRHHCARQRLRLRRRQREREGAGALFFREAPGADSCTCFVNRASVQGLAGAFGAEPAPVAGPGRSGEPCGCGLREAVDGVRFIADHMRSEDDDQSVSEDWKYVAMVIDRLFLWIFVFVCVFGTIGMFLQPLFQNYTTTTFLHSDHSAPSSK
# Chain of Neuronal acetylcholine receptor; alpha4/beta2 (P43681 whole entry): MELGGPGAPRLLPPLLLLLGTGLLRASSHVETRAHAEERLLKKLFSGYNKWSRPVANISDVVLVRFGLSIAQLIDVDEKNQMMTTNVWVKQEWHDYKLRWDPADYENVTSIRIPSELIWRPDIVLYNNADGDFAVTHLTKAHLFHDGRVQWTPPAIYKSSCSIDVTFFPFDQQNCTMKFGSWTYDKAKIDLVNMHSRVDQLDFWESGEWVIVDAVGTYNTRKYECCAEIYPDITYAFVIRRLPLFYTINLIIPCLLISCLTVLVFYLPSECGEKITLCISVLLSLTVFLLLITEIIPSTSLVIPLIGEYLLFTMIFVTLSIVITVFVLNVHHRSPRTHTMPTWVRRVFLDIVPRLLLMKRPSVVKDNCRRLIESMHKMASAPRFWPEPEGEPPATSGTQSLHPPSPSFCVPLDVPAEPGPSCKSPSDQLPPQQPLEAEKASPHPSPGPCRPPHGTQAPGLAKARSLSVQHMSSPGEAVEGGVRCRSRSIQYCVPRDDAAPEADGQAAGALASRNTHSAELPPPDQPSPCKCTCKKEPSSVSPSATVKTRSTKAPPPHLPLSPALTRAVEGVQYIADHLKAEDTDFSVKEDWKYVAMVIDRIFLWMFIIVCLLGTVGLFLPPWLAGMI
SMILES,IC50 [1],Ki [1],IC50 [2],Ki [2],inhibition [3]
COc1cc2c(cc1O)C[C@H]1c3c(cc(OC)c(OC)c3-2)CC[N+]1(C)C,3 µM,0.91 µM,12 µM,10 µM,–
COc1cc2c(c(Br)c1O)C[C@H]1c3c(c(Br)c(O)c(OC)c3-2)CCN1C,101 µM,31 µM,114 µM,95 µM,85%
COc1cc2c(cc1O)C[C@H]1c3c(c(Br)c(O)c(OC)c3-2)CCN1C [3-BROMOBOLDINE],99 µM,30 µM,100 µM,83 µM,91%
COc1cc2c(cc1O)C[C@H]1c3c(cc(O)c(OC)c3-2)CC[N+]1(C)C [BOLDINE METHIODIDE],8.2 µM,2.5 µM,18 µM,15 µM,–
COc1cc2c(cc1O)C[C@H]1c3c(cc(O)c(OC)c3-2)CCN1C [BOLDINE],10 µM,3 µM,81 µM,67 µM,–
COc1cc2c(cc1OC)-c1c(OC)c(OC)cc3c1[C@H](C2)[N+](C)(C)CC3 [GLAUCINE METHIODIDE],34 µM,10 µM,21 µM,18 µM,–
COc1cc2c(cc1OC)-c1c(OC)c(O)cc3c1[C@H](C2)[N+](C)(C)CC3 [PREDICENTRINE METHIODIDE],3.2 µM,0.97 µM,27 µM,21 µM,–
